{
  "source": "ChEMBL document CHEMBL1157302",
  "about": "“Quinone reductase induction as a biomarker for cancer chemoprevention” (J Nat Prod, 2006)",
  "key": {"[1]": {"assay": "Chemoprevention index, ratio of IC50 for mouse Hepa-1c1c7 cells to drug level required to double specific NADPH:quinone reductase activity in mouse Hepa-1c1c7 cells", "format": "functional", "how_it_was_run": "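QR induction measured in wild-type Hepa 1c1c7 murine hepatoma cells and two mutant lines (one lacking a functional Ah receptor, one unable to move receptor–ligand complex to the nucleus) by a previously described method; concentrations 2-30 µM; CD = concentration doubling specific QR activity; chemoprevention index = cell-viability IC50 divided by CD.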"}, "[2]": {"assay": "Inhibition of mouse Hepa-1c1c7 cells assessed as cell viability", "format": "functional, cell-based", "how_it_was_run": "(§1)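 Cell viability of wild-type and both mutant Hepa 1c1c7 lines measured alongside QR induction; IC50 = half-maximal inhibitory concentration of viability, mean ± SD, n = 2.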"}, "HepG2 [3]": {"system": "HepG2", "assay": "Induction of antioxidant response element activity in human HepG2 cells by luciferase based chemiluminescence assay", "format": "functional, cell-based", "how_it_was_run": "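HepG2 human hepatoma cells stably transfected with an ARE-luciferase plasmid; treated with 1.9-30 µM test agent, 10 µM 4′-bromoflavone or 10 µM sulforaphane positive controls, DMSO 0.5% final as vehicle control; chemiluminescence luciferase read-out as fold over control; mean of three determinations ± SD, Student's t-test p < 0.05.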"}, "HepG2 [4]": {"system": "HepG2", "assay": "Cytotoxicity against human HepG2 cells at 7.5 to 30 uM", "format": "functional, cell-based"}, "Rattus norvegicus [5]": {"system": "Rattus norvegicus", "assay": "Inhibition of DMBA-induced mammary carcinogenesis in Sprague-Dawley rat assessed as increase in tumor latency at 5000 mg/kg administered 7 days pre-DMBA challenge continued for 7 days post-DMBA challenge assessed after 120 days", "format": "functional, organism-based", "parameters": "dose 5000 mg/kg", "how_it_was_run": "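Female Sprague-Dawley rats given DMBA, as described previously; test agent in diet at 2500 or 5000 mg/kg diet from 7 days before to 7 days after DMBA, then unsupplemented diet; 20 rats/group; tumor latency, incidence over 120 days and body weight recorded.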"}, "Rattus norvegicus [6]": {"system": "Rattus norvegicus", "assay": "Toxicity in DMBA-induced mammary carcinogenesis in Sprague-Dawley rat assessed as body weight changes up to 20000 mg/kg administered 7 days pre-DMBA challenge continued for 7 days post-DMBA challenge assessed after 120 days", "format": "organism-based", "parameters": "dose 20000 mg/kg", "details": "in vivo, 2880 h", "how_it_was_run": "(§2)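 Dose-finding prior to tumor study: diets with 1000, 2000, 3000, 4000, 5000 and 20 000 mg/kg diet; toxicity judged by body weight change and necropsy.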"}, "Rattus norvegicus [7]": {"system": "Rattus norvegicus", "assay": "Toxicity in DMBA-induced mammary carcinogenesis in Sprague-Dawley rat assessed as necropsy up to 20000 mg/kg administered 7 days pre-DMBA challenge continued for 7 days post-DMBA challenge assessed after 120 days", "format": "organism-based", "parameters": "dose 20000 mg/kg", "details": "in vivo, 2880 h", "how_it_was_run": "as §2"}, "[8]": {"assay": "Inhibition of mouse Hepa-1c1c7 Bprc1 mutant cells assessed as cell viability", "format": "functional", "how_it_was_run": "as §1"}, "[9]": {"assay": "Chemoprevention index, ratio of IC50 for mouse Hepa-1c1c7 Bprc1 mutant cells to drug level required to double specific NADPH:quinone reductase activity in mouse Hepa-1c1c7 Bprc1 mutant cells", "format": "functional", "how_it_was_run": "(§3)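 Hepa 1c1c7 mutant lines; the index is the IC50 for cell viability (half-maximal inhibition; mean ± SD, n = 2) divided by the concentration that doubles QR specific activity (CD) in the same mutant line.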"}, "[10]": {"assay": "Inhibition of mouse Hepa-1c1c7 TAOc1Bprc1 mutant cells assessed as cell viability", "format": "functional", "how_it_was_run": "as §1"}, "[11]": {"assay": "Chemoprevention index, ratio of IC50 for mouse Hepa-1c1c7 TAOc1Bprc1 mutant cells to drug level required to double specific NADPH:quinone reductase activity in mouse Hepa-1c1c7 TAOc1Bprc1 mutant cells", "format": "functional", "how_it_was_run": "as §3"}, "[12]": {"assay": "Inhibition of 7,12-dimethylbenz[a]anthracene-induced preneoplastic lesions in a mouse mammary gland culture at 10 ug/mL", "format": "functional"}, "HepG2 [13]": {"system": "HepG2", "assay": "Induction of antioxidant response element activity in human HepG2 cells at 10 uM by luciferase based chemiluminescence assay", "format": "functional, cell-based", "how_it_was_run": "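HepG2 human hepatoma cells stably transfected with an ARE-luciferase plasmid were treated with test agent at 10 µM, with DMSO (0.5% final) as vehicle control. Luciferase was read by chemiluminescence and expressed as fold induction over control, as means of three determinations ± SD. Significance was tested by Student's t-test (p < 0.05).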"}},
  "note": "Active and inactive are the calls of the source. The calls are words filed in the database; no cut-off is given here.",
  "data": [
    {"smiles": "O=C(/C=C/c1ccc(O)cc1)c1ccc(O)cc1O", "note": "[ISOLIQUIRITIGENIN]", "values": [
      {"measurement": "Ratio", "setting": "[1]", "result": 11},
      {"measurement": "IC50", "setting": "[2]", "result": 19.6, "unit": "µM"},
      {"measurement": "Activity", "setting": "HepG2 [3]", "result": "Dose-dependent effect"},
      {"measurement": "Activity", "setting": "HepG2 [4]", "result": "inactive"},
      {"measurement": "Activity", "setting": "Rattus norvegicus [5]", "result": "Active"},
      {"measurement": "Activity", "setting": "Rattus norvegicus [6]", "result": "Non-toxic"},
      {"measurement": "Activity", "setting": "Rattus norvegicus [7]", "result": "Non-toxic"},
      {"measurement": "IC50", "setting": "[8]", "result": 16.2, "unit": "µM"},
      {"measurement": "Ratio", "setting": "[9]", "result": 2},
      {"measurement": "IC50", "setting": "[10]", "result": 22, "unit": "µM"},
      {"measurement": "Ratio", "setting": "[11]", "result": 10},
      {"measurement": "inhibition at 10 µg/mL", "setting": "[12]", "result": 76, "unit": "%"}
    ]},
    {"smiles": "C[S+]([O-])CCCCN=C=S", "note": "(centres undefined) [SULFORAPHANE]", "values": [
      {"measurement": "Ratio", "setting": "[1]", "result": 21},
      {"measurement": "IC50", "setting": "[2]", "result": 6.3, "unit": "µM"},
      {"measurement": "Activity", "setting": "HepG2 [13]", "result": "Active"},
      {"measurement": "IC50", "setting": "[8]", "result": 7.6, "unit": "µM"},
      {"measurement": "Ratio", "setting": "[9]", "result": 16},
      {"measurement": "IC50", "setting": "[10]", "result": 5.9, "unit": "µM"},
      {"measurement": "Ratio", "setting": "[11]", "result": 18}
    ]},
    {"smiles": "O=c1cc(-c2ccc(Br)cc2)oc2ccccc12", "values": [
      {"measurement": "Ratio", "setting": "[1]", "result": ">2700"},
      {"measurement": "IC50", "setting": "[2]", "result": "> 62.5", "unit": "µM"},
      {"measurement": "Activity", "setting": "HepG2 [13]", "result": "Active"},
      {"measurement": "IC50", "setting": "[8]", "result": "> 62.5", "unit": "µM"},
      {"measurement": "IC50", "setting": "[10]", "result": "> 62.5", "unit": "µM"}
    ]}
  ]
}
